Experimental data from different studies.
Target: Tyrosine-protein kinase Mer (MERTK, Homo sapiens, UniProt Q12866)
Sequence (Q12866 21-999, as in one of the studies): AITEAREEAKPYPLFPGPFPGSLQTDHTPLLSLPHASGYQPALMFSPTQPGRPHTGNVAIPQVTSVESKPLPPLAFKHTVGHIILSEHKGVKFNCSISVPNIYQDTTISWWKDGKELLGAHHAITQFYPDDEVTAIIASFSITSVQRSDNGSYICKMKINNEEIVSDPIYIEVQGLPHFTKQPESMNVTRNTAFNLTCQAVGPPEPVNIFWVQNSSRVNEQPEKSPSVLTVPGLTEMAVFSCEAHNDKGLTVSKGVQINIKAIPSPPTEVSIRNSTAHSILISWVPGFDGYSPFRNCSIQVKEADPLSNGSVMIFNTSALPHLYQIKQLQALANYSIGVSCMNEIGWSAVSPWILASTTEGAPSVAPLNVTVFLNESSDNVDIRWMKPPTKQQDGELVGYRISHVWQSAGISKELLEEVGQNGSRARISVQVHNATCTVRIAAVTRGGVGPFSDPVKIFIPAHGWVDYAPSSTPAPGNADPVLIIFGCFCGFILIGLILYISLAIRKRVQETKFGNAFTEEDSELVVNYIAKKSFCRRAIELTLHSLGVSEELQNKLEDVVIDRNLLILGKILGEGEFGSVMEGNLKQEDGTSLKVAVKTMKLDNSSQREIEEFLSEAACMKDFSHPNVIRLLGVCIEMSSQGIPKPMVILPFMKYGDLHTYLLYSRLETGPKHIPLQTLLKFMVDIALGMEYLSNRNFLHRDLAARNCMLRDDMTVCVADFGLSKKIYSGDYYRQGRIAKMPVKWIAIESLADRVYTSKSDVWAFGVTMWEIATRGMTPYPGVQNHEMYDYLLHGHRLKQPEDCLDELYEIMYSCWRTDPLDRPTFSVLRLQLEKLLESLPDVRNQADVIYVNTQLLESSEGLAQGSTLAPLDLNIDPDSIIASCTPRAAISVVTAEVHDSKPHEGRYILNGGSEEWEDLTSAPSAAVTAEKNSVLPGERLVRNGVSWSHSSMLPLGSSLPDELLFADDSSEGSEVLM

| SMILES | test | conditions | quantity | value |
| --- | --- | --- | --- | --- |
| CNC(=O)Nc1ccc2c(c1)[C@@]1(CC2)OC(=O)N(CC(=O)N(Cc2ccc(F)cc2)[C@@H](C)C(F)(F)F)C1=O | cell-free assay, competition with immobilised ligand | 1 µM | remaining binding | 100% |
| Cn1c2c(Cl)c(Cl)ccc2c2cc(N)[nH]c(=O)c21 | thermal stability, DSF | 10 µM | ΔTm | 0.1 °C |
| CCCCN(CCCC)C(=O)CN1C[C@@H](c2cc(OC)c3c(c2)OCO3)[C@H](C(=O)O)[C@H]1CC(C)(C)CCC | cell-free assay, competition with immobilised ligand | 1 µM | remaining binding | 100% |
| Cc1cc(NC(=O)c2cccc3cc(-c4cccc5[nH]nc(N)c45)ccc23)ccc1F | enzyme activity, inhibitor | 0.1 µM | activity vs control | 96% |
| O=C1Nc2ccc(Cl)cc2C1=Cc1cc(Cl)c(O)c(Cl)c1 | cell-free assay | 0.5 µM | remaining signal | 88.4% |
| COc1cc2ncnc(Nc3ccc(Oc4ccccc4)c(C)c3C)c2cc1OC | enzyme activity, inhibitor | 1 µM | inhibition | 28% |
| CC(C)(O)[C@H]1CC[C@H](Nc2ccc3ncc(-c4cccc(C(F)(F)F)c4)n3n2)CC1 | enzyme activity, inhibitor | 1 µM | remaining activity | 64.1% |
| CC/C(=N\NC(=O)NCc1cccc(O)c1)c1ccc(O)c(C)c1O | enzyme activity, inhibitor | 0.1 µM | inhibition | 5% |
| O=C(NS(=O)(=O)c1ccc(NCC2CCOCC2)c([N+](=O)[O-])c1)c1ccc(N2CCN(Cc3ccc(C(F)(F)F)cc3-c3ccc(Cl)cc3)CC2)cc1Oc1cnc2[nH]ccc2c1 | cell-free assay, competition with immobilised ligand | 1 µM | remaining binding | 100% |
| CN1CCC2(CC1)NC(=O)c1c(c3ccc(Cl)c(Cl)c3n1C)C2C#N (racemic) | thermal stability, DSF | 10 µM | ΔTm | -0.4 °C |
| Cc1nccc(COC(=O)N2C[C@@H]3[C@@H](CNC(=O)c4ccc5[nH]nnc5c4)[C@@H]3C2)n1 | cell-free assay, competition with immobilised ligand | 1 µM | remaining binding | 100% |
| O=C(Nc1cnn(-c2csc(C(=O)NC3COC3)c2)c1)Nc1c(F)cccc1Cl | enzyme activity, inhibitor | 5 µM | remaining activity | 77.1% |
| Cn1c2c(c3ccc(Cl)c(Cl)c31)C(C#N)C(C)(C)NC2=O (stereo not drawn) | thermal stability, DSF | 10 µM | ΔTm | -0.9 °C |
| CC(C)CC(=O)N1CCc2nc(-c3ccc(Br)cc3)nc(N(C)Cc3ccccc3)c2C1 | cell-free assay, competition with immobilised ligand | 0.1 µM | remaining binding | 100% |
| Cn1c2c(c3ccccc31)C(C#N)C(C)(C)NC2=O (stereo not drawn) | thermal stability, DSF | 10 µM | ΔTm | 0.8 °C |
| COc1cc(Cl)c(C(=O)N[C@@H](CN[C@H]2CC[C@@H](N)CC2)Cc2ccc(C#N)cc2)cc1-c1ccc(CN[C@H](C)c2ccc(C)cc2)o1 | enzyme activity, inhibitor | 1 µM | remaining activity | 99% |
| CN1CC(Oc2cnc(C#N)cc2-c2ccn3nc(NC(=O)C4CC4)cc3c2)C1 | enzyme activity, inhibitor | 1 µM | inhibition | 0% |
| CO[C@H]1CC[C@H](CNc2ccc(S(=O)(=O)NC(=O)c3ccc(N4CCN(CC5=C(c6ccc(Cl)cc6)CC(C)(C)CC5)CC4)cc3Oc3cnc4[nH]ccc4c3)cc2[N+](=O)[O-])CC1 | cell-free assay, competition with immobilised ligand | 1 µM | remaining binding | 85% |
| Cc1ccc(NC(=O)c2ccc(C)c(C(F)(F)F)c2)cc1C#Cc1nn(C2CCC(O)CC2)c2ncnc(N)c12 (stereo not drawn) | cell-free assay | 10 µM | remaining signal | 0% |
| CC(C)(C)c1nc2c(s1)c1nc(N)ncc1c1ccc(NS(=O)(=O)c3c(F)cccc3F)c(F)c12 | enzyme activity, inhibitor, radiometric | 1 µM | remaining activity | 124% |
| Cn1c2c(Cl)c(Cl)ccc2c2cc[nH]c(=O)c21 | thermal stability, DSF | 10 µM | ΔTm | 1.3 °C |
| Cc1cnc(NC2CCOCC2)nc1-n1cnc(C(=O)NC(CN)c2cc(F)cc(Cl)c2)c1 (stereo not drawn) | enzyme activity, inhibitor, radiometric | 1 µM | remaining activity | 96% |
| COc1cc2c(N3CCN(C(=O)Nc4ccc(OC(C)C)cc4)CC3)ncnc2cc1OCCCN1CCCCC1 | cell-free assay | 0.5 µM | remaining signal | 106% |
| CCN(CC)CCNC(=O)c1c(C)[nH]c(/C=C2\C(=O)Nc3ccc(F)cc32)c1C | enzyme activity, inhibitor | 10 µM | inhibition | 98% |
| CCN(CC)c1ccc(C2=NNC(=O)CC2C)cc1[N+](=O)[O-] (stereo not drawn) | enzyme activity, inhibitor | 10 µM | remaining activity | 97% |
| Cc1ccc(Nc2nccc(N(C)c3ccc4c(C)n(C)nc4c3)n2)cc1S(N)(=O)=O | enzyme activity, inhibitor | 10 µM | inhibition | 87% |
| CNCc1ccccc1-c1csc([C@H](C)Nc2nc(C)nc3cc(OC)c(OC)cc23)c1 | cell-free assay, competition with immobilised ligand | 1 µM | remaining binding | 72% |
| Cn1c2c(c3ccc(Cl)c(Cl)c31)C(C#N)C1(CCOCC1)NC2=O (stereo not drawn) | thermal stability, DSF | 10 µM | ΔTm | -0.5 °C |
| CCCOc1ccc([C@H]2[C@H](C(=O)O)[C@@H](c3ccc4c(c3)OCO4)CN2CC(=O)Nc2c(CC)cccc2CC)cc1 | cell-free assay, competition with immobilised ligand | 1 µM | remaining binding | 87% |
| CNC(=O)c1cc(Oc2ccc(NC(=O)Nc3ccc(Cl)c(C(F)(F)F)c3)cc2)ccn1 | enzyme activity, inhibitor | 10 µM | inhibition | 82% |
